Measurements as given in ChEMBL document CHEMBL1133704, “Synthesis, biodistribution, and primate imaging of fluorine-18 labeled 2beta-carbo-1'-fluoro-2-propoxy-3beta-(4-chlorophenyl)tr opanes. Ligands for the imaging of dopamine transporters by positron emission tomography” (J Med Chem, 2000).

Assays:
[1] = target: Sodium-dependent dopamine transporter (Homo sapiens, UniProt Q01959); test: Inhibition constant against [N-methyl-3H]WIN-35428 in murine kidney cells transfected with human dopamine transporter.; type: cell-based
Chain of Sodium-dependent dopamine transporter (Homo sapiens, UniProt Q01959) (Q01959 whole entry): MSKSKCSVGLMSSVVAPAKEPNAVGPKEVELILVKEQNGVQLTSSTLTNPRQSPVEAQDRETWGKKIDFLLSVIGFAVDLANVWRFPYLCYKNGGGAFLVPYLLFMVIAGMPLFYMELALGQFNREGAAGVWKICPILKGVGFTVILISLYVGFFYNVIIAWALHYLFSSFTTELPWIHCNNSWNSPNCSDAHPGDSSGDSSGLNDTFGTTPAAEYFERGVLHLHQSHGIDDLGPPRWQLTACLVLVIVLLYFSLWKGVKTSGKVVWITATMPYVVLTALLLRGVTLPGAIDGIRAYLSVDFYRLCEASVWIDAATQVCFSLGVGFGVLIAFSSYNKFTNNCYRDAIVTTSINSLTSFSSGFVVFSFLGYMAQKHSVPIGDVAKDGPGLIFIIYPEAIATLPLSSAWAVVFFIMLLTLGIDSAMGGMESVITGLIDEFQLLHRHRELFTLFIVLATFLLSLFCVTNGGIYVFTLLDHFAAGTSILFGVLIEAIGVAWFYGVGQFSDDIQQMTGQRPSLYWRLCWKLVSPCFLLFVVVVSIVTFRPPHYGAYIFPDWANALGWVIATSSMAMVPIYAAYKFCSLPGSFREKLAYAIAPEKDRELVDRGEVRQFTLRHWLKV
Outline: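 Membranes from a kidney cell line stably expressing human DAT. Buffer: 0.03 M phosphate, pH 7.4, with 0.32 M sucrose. Radioligand: [³H]WIN 35,428 at 2.0 nM final. Incubated 2 h at 4 °C with competitor at nine concentrations (10^-13 to 10^-6 M, triplicate). GF/B filtration, then scintillation counting. Ki taken from competition curves.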

[2] = target: Sodium-dependent dopamine transporter (Rattus norvegicus, UniProt P23977); test: Inhibition constant in rat dopamine transporter.
Chain of Sodium-dependent dopamine transporter (Rattus norvegicus, UniProt P23977) (P23977 whole entry): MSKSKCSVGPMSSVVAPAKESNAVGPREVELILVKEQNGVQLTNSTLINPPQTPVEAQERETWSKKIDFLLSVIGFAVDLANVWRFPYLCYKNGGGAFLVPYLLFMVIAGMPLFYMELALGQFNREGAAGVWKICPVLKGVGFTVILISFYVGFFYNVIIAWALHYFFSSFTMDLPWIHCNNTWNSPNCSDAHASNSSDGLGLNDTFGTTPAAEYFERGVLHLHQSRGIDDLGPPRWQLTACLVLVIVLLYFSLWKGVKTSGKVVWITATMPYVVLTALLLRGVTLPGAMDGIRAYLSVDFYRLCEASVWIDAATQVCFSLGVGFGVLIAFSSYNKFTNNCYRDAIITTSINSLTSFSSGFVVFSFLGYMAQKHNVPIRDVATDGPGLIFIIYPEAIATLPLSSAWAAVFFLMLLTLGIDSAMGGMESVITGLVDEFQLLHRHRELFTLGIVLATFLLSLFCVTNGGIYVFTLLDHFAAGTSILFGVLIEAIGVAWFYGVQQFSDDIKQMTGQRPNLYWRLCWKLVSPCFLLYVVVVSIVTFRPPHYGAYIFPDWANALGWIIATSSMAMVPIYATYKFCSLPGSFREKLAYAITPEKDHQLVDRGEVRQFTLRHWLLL
Outline: (§1)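 Run by an outside screening program on membranes from rat striatum or cortex. Radioligand (2-12 nM) was incubated with 7-11 competitor concentrations. Radioligands: [N-methyl-³H]WIN 35,428 for DAT, [³H]citalopram for 5-HT transporter, [³H]desmethylimipramine for NE transporter. Ki values reported.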

[3] = target: Norepinephrine transporter (Rattus norvegicus, UniProt Q9WTR4); test: Inhibition constant in rat Norepinephrine transporter; outline: as §1
Chain of Norepinephrine transporter (Q9WTR4 whole entry): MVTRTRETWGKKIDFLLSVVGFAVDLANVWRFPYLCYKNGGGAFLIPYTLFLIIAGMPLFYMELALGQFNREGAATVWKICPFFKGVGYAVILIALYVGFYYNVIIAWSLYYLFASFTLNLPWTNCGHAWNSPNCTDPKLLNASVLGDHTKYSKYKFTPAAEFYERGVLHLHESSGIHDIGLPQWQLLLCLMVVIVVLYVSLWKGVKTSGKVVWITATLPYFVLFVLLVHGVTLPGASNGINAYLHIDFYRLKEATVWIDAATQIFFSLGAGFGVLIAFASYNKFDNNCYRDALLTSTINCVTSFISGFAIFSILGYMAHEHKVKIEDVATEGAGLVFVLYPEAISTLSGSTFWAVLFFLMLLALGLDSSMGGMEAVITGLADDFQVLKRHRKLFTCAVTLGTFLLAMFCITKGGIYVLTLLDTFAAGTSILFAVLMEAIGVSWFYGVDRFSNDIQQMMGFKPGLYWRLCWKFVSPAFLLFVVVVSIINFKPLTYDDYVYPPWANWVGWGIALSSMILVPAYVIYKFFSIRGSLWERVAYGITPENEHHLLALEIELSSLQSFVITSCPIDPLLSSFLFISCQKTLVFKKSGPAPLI

[4] = target: Sodium-dependent serotonin transporter (Homo sapiens, UniProt P31645); test: Inhibition constant against [3H]citalopram in murine kidney cells transfected with human serotonin transporter.; type: cell-based
Chain of Sodium-dependent serotonin transporter (Homo sapiens, UniProt P31645) (P31645 whole entry): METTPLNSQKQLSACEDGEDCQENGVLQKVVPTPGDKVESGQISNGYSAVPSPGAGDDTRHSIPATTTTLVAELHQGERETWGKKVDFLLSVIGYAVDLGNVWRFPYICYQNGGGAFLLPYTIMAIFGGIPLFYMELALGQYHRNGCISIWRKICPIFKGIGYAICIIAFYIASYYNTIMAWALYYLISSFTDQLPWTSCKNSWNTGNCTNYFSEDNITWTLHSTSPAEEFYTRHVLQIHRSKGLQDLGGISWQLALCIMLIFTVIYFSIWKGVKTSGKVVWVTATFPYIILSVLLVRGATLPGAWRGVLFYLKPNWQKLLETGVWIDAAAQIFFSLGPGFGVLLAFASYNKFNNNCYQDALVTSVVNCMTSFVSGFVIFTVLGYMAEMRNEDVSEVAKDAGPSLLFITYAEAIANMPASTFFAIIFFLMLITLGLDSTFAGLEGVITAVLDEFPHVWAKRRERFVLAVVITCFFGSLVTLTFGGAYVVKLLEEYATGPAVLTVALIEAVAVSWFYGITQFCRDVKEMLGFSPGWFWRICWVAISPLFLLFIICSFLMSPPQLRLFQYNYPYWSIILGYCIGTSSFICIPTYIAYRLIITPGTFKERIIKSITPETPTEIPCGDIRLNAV
Outline: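 Membranes from a kidney cell line stably expressing human SERT. Buffer: 50 mM Tris, 120 mM NaCl, 5 mM KCl, pH 7.9. Radioligand: [³H]citalopram at 0.5 nM final. Incubated 1 h at 22 °C with competitor at nine concentrations (10^-13 to 10^-6 M, triplicate). Filtration, then scintillation counting. Ki taken from competition curves.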

[5] = target: Sodium-dependent serotonin transporter (Rattus norvegicus, UniProt P31652); test: Inhibition constant in rat serotonin transporter.; outline: as §1
Chain of Sodium-dependent serotonin transporter (Rattus norvegicus, UniProt P31652) (P31652 whole entry): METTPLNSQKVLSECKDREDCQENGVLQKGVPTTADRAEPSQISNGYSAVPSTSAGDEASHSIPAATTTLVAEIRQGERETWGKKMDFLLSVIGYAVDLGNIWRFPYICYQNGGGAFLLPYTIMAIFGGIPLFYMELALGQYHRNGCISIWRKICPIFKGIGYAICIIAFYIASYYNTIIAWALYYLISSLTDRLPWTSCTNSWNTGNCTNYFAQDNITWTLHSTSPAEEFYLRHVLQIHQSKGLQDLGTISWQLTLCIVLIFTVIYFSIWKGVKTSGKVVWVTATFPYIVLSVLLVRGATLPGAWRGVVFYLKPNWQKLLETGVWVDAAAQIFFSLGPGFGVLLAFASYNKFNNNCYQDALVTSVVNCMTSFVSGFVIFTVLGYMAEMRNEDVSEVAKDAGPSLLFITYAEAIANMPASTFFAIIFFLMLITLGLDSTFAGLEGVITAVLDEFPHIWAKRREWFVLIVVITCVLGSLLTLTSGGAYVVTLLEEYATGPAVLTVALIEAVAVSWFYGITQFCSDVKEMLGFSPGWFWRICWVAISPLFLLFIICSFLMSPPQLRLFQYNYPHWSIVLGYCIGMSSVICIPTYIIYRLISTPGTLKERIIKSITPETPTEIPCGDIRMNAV

[6] = Ratio of inhibition of 5-HT to inhibition of dopamine (5-HT/DA); ND means no data.
kidney = test: Ratio of inhibition of 5-HT to inhibition of dopamine (5-HT/DA) in murine kidney cells transfected with human serotonin transporter.; type: cell-based
Rattus norvegicus [7] = test: Distribution of Radioactivity (percent injected dose per gram of tissue) in rest rat of brain after 30 min of iv administration; value ranges from 0.85-1.21; type: ADME, organism-based; settings: in vivo, 0.5 h
Outline: (§2)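 Male Sprague-Dawley rats (225-300 g) under ketamine received a tail-vein dose of 50 µCi of [18F]-labeled tropane in 0.2 mL 13% EtOH/0.9% NaCl. At 5, 30, 60 or 120 min, cortex, striatum and cerebellum were dissected into tared tubes, weighed and γ-counted. "Rest of brain" was also counted. %dose/g was calculated against the diluted injected dose. Values are mean and range for three or four rats.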

Rattus norvegicus [8] = test: Distribution of Radioactivity (percent injected dose per gram of tissue) in rest rat of brain after 5 min of iv administration; value ranges from 1.19-1.53; type: ADME, organism-based; settings: in vivo; outline: as §2
Rattus norvegicus [9] = test: Distribution of Radioactivity (percent injected dose per gram of tissue) in rest rat of brain after 60 min of iv administration; value ranges from 0.36-0.52; type: ADME, organism-based; settings: in vivo, 1 h; outline: as §2
Rattus norvegicus [10] = test: Distribution of Radioactivity (percent injected dose per gram of tissue)in Rat striatum after 30 min of iv administration; value ranges from 3.57-6.08; type: ADME, organism-based; settings: in vivo, 0.5 h; outline: as §2
Rattus norvegicus [11] = test: Distribution of Radioactivity (percent injected dose per gram of tissue) in rest rat of brain after 120 min of iv administration; value ranges from 0.22-0.33; type: ADME, organism-based; settings: in vivo, 2 h; outline: as §2
Rattus norvegicus [12] = test: Distribution of Radioactivity (percent injected dose per gram of tissue) in Rat brain cerebellum after 5 min of iv administration; value ranges from 1.26-1.62; type: ADME, organism-based; settings: in vivo; outline: as §2
Rattus norvegicus [13] = test: Distribution of Radioactivity (percent injected dose per gram of tissue) in Rat brain cerebellum after 60 min of iv administration; value ranges from 0.32-0.48; type: ADME, organism-based; settings: in vivo, 1 h; outline: as §2
Rattus norvegicus [14] = test: Distribution of Radioactivity (percent injected dose per gram of tissue) in Rat brain cortex after 120 min of iv administration; value ranges from 0.22-0.33; type: ADME, organism-based; settings: in vivo, 2 h; outline: as §2
Rattus norvegicus [15] = test: Distribution of Radioactivity (percent injected dose per gram of tissue) in Rat brain cortex after 60 min of iv administration; value ranges from 0.51-1.09; type: ADME, organism-based; settings: in vivo, 1 h; outline: as §2
Rattus norvegicus [16] = test: Distribution of Radioactivity (percent injected dose per gram of tissue) in Rat striatum 5 min of iv administration; value ranges from 3.44-4.80.; type: ADME, organism-based; settings: in vivo; outline: as §2
Rattus norvegicus [17] = test: Distribution of Radioactivity (percent injected dose per gram of tissue) in Rat striatum after 120 min of iv administration; value ranges from 1.07-1.22; type: ADME, organism-based; settings: in vivo, 2 h; outline: as §2
Rattus norvegicus [18] = test: Distribution of Radioactivity (percent injected dose per gram of tissue) in Rat striatum after 60 min of iv administration; value ranges from 2.07-2.83; type: ADME, organism-based; settings: in vivo, 1 h; outline: as §2
Rattus norvegicus [19] = test: Distribution of Radioactivity (percent injected dose per gram of tissue) in Rat brain cortex after 30 min of iv administration; value ranges from 2.47-3.09; type: ADME, organism-based; settings: in vivo, 0.5 h; outline: as §2
Rattus norvegicus [20] = test: Distribution of Radioactivity (percent injected dose per gram of tissue) in Rat brain cortex after 5 min of iv administration; value ranges from 2.47-3.09; type: ADME, organism-based; settings: in vivo; outline: as §2
Rattus norvegicus [21] = test: Distribution of Radioactivity (percent injected dose per gram of tissue) in Rat brain cerebellum after 120 min of iv administration; value ranges from 0.19-0.25; type: ADME, organism-based; settings: in vivo, 2 h; outline: as §2
[22] = Ratio of Distribution of Radioactivity (percent injected dose per gram of tissue) in striatum to cerebellum of brain after 5 min of iv administration; value ranges from 2.49-3.81; type: ADME, organism-based; settings: in vivo
[23] = Ratio of Distribution of Radioactivity (percent injected dose per gram of tissue) in striatum to cerebellum of brain after 60 min of iv administration; value ranges from 4.43-6.93; type: ADME, organism-based; settings: in vivo, 1 h
[24] = Ratio of Distribution of Radioactivity (percent injected dose per gram of tissue) in striatum to cerebellum of brain after 30 min of iv administration; value ranges from 3.83-4.94; type: ADME, organism-based; settings: in vivo, 0.5 h
[25] = Ratio of Distribution of Radioactivity (percent injected dose per gram of tissue) in striatum to cortex of brain after 60 min of iv administration; value ranges from 2.59-4.06; type: ADME, organism-based; settings: in vivo, 1 h
[26] = Ratio of Distribution of Radioactivity (percent injected dose per gram of tissue) in striatum to cerebellum of brain after 120 min of iv administration; value ranges from 4.64-6.14; type: ADME, organism-based; settings: in vivo, 2 h
[27] = Ratio of Distribution of Radioactivity (percent injected dose per gram of tissue) in striatum to cortex of brain after 120 min of iv administration; value ranges from 2.61-3.24; type: ADME, organism-based; settings: in vivo, 2 h
[28] = Ratio of Distribution of Radioactivity (percent injected dose per gram of tissue) in striatum to cortex of brain after 5 min of iv administration; value ranges from 1.32-1.94; type: ADME, organism-based; settings: in vivo
Rattus norvegicus [29] = test: Distribution of Radioactivity (percent injected dose per gram of tissue) in Rat brain cerebellum after 30 min of iv administration; value ranges from 0.75-1.23; type: ADME, organism-based; settings: in vivo, 0.5 h; outline: as §2
[30] = Ratio of Distribution of Radioactivity (percent injected dose per gram of tissue) in striatum to cortex of brain after 30 min of iv administration; value ranges from 1.67-2.85; type: ADME, organism-based; settings: in vivo, 0.5 h

**Q.** With `C[C@@H](CF)OC(=O)C1C(c2ccc(Cl)cc2)CC2CCC1N2C` (stereo partly drawn) as the molecule, how does the Ki [1] read?
**A.** 0.00067 µM

**Q.** And the Ki [2]?
**A.** 0.00606 µM

**Q.** What about the Ki [3] of the same molecule?
**A.** 0.69 µM

**Q.** And the Ki [4]?
**A.** 0.085 µM

**Q.** And the Ki [5]?
**A.** 0.137 µM

**Q.** What about the Ratio [6] of the same molecule?
**A.** 23

**Q.** What about the Ratio (kidney) of the same molecule?
**A.** 127

**Q.** For `C[C@H](CF)OC(=O)C1C(c2ccc(Cl)cc2)CC2CCC1N2C` (stereo partly drawn), which Biodistribution (Rattus norvegicus [7]) is on record?
**A.** 1.03%

**Q.** What about the Biodistribution (Rattus norvegicus [8]) of the same molecule?
**A.** 1.36%

**Q.** What about the Biodistribution (Rattus norvegicus [9]) of the same molecule?
**A.** 0.45%

**Q.** What about the Biodistribution (Rattus norvegicus [10]) of the same molecule?
**A.** 4.5%

**Q.** What about the Biodistribution (Rattus norvegicus [11]) of the same molecule?
**A.** 0.27%

**Q.** What about the Biodistribution (Rattus norvegicus [12]) of the same molecule?
**A.** 1.42%

**Q.** What about the Biodistribution (Rattus norvegicus [13]) of the same molecule?
**A.** 0.38%

**Q.** And the Biodistribution (Rattus norvegicus [14])?
**A.** 0.4%

**Q.** What about the Biodistribution (Rattus norvegicus [15]) of the same molecule?
**A.** 0.77%

**Q.** What about the Biodistribution (Rattus norvegicus [16]) of the same molecule?
**A.** 3.97%

**Q.** What about the Biodistribution (Rattus norvegicus [17]) of the same molecule?
**A.** 1.2%

**Q.** And the Biodistribution (Rattus norvegicus [18])?
**A.** 2.28%

**Q.** What about the Biodistribution (Rattus norvegicus [19]) of the same molecule?
**A.** 2.04%

**Q.** What about the Biodistribution (Rattus norvegicus [20]) of the same molecule?
**A.** 2.76%

**Q.** And the Biodistribution (Rattus norvegicus [21])?
**A.** 0.22%

**Q.** What about the Ki [1] of the same molecule?
**A.** 0.0032 µM

**Q.** And the Ki [2]?
**A.** 0.0147 µM

**Q.** And the Ki [3]?
**A.** 0.498 µM

**Q.** And the Ki [4]?
**A.** 0.064 µM

**Q.** And the Ki [5]?
**A.** 0.133 µM

**Q.** What about the “S/Cereb Ratio” value [22] of the same molecule?
**A.** 2.79

**Q.** And the “S/Cereb Ratio” value [23]?
**A.** 6

**Q.** And the “S/Cereb Ratio” value [24]?
**A.** 4.55

**Q.** What about the Ratio [6] of the same molecule?
**A.** 9

**Q.** What about the Ratio (kidney) of the same molecule?
**A.** 20

**Q.** What about the “S/CX Ratio” value [25] of the same molecule?
**A.** 2.96

**Q.** What about the “S/Cereb Ratio” value [26] of the same molecule?
**A.** 5.45

**Q.** And the “S/CX Ratio” value [27]?
**A.** 3

**Q.** What about the “S/CX Ratio” value [28] of the same molecule?
**A.** 1.44

**Q.** What about the Biodistribution (Rattus norvegicus [29]) of the same molecule?
**A.** 0.99%

**Q.** What about the “S/CX Ratio” value [30] of the same molecule?
**A.** 2.21
